For assay [1], the target named is T1, Tyrosine-protein kinase receptor UFO (Homo sapiens, UniProt P30530).
T1 sequence (P30530 whole entry): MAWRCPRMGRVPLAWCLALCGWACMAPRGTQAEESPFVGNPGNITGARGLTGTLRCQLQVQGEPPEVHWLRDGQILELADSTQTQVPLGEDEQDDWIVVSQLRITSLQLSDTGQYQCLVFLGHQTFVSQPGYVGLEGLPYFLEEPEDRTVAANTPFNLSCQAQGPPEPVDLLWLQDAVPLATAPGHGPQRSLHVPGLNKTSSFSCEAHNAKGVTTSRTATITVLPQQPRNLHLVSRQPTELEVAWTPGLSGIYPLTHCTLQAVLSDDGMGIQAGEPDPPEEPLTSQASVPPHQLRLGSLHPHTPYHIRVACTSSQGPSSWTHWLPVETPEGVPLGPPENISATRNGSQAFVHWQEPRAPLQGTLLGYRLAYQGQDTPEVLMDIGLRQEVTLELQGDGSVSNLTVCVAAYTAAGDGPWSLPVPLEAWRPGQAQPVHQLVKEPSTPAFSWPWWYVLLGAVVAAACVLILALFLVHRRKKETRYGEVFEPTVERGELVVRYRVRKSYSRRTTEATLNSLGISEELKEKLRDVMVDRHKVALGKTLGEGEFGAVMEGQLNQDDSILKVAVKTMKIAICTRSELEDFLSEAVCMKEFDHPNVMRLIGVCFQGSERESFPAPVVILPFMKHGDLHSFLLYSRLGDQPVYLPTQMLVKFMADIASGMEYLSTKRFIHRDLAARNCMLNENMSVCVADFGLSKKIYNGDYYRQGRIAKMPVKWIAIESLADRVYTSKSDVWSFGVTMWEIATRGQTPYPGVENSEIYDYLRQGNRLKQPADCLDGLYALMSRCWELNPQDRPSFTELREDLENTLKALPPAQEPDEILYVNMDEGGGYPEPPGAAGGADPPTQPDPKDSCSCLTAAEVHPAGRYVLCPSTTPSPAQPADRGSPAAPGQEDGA
Description: Inhibition of N-terminal His-tagged recombinant human AXL (473 to end amino acids) expressed by baculovirus in Sf9 cells using axltide substrate and ATP by ADP-Glo luminescence assay.

The test system of the next assay is A549. The experiment in a line: Antiproliferative activity against human A549 cells after 2 days by spectrophotometric analysis. The format is functional. The settings on record: A549, 48 h.
The next assay deals with U-87 MG. Description: Antiproliferative activity against human U87MG cells after 2 days by spectrophotometric analysis. The format is functional, U-87MG ATCC. Particulars: 48 h.
Assay [2] has as its target Mast/stem cell growth factor receptor Kit (Homo sapiens) (UniProt P10721). The experiment in a line: Inhibition of human c-KIT at 10 uM using poly[Glu:Tyr] (4:1) as substrate by [gamma-33P]-ATP assay relative to control. In short, it runs like this:
(§1)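 Kinase-panel profiling (50 oncogenic kinases) run by an outside contract service. The test compound was tested at a single concentration of 10 μM. Percent inhibition was calculated as 100 minus % remaining activity.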

The target of assay [3] is Hepatocyte growth factor receptor (Homo sapiens) (UniProt P08581). The experiment in a line: Inhibition of human c-MET at 10 uM using KKKSPGEYVNIEFG as substrate by [gamma-33P]-ATP assay relative to control. In short, it runs like this:
as §1

Assay [4] addresses Vascular endothelial growth factor receptor 2 (Homo sapiens) (UniProt P35968). Description: Inhibition of human KDR at 10 uM using poly[Glu:Tyr] (4:1) as substrate by [gamma-33P]-ATP assay relative to control. In short, it runs like this: (§2)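 Commercial kinase panel screen at a single concentration of 10 μM. % inhibition was calculated as 100 minus % activity.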
In assay [5] the target is Serine/threonine-protein kinase 26 (Homo sapiens) (UniProt Q9P289). Description: Inhibition of human MST4 at 10 uM using MBP as substrate by [gamma-33P]-ATP assay relative to control. In short, it runs like this: as §2
Chain of Serine/threonine-protein kinase 26 (Homo sapiens) (Q9P289 2-416 limits assumed): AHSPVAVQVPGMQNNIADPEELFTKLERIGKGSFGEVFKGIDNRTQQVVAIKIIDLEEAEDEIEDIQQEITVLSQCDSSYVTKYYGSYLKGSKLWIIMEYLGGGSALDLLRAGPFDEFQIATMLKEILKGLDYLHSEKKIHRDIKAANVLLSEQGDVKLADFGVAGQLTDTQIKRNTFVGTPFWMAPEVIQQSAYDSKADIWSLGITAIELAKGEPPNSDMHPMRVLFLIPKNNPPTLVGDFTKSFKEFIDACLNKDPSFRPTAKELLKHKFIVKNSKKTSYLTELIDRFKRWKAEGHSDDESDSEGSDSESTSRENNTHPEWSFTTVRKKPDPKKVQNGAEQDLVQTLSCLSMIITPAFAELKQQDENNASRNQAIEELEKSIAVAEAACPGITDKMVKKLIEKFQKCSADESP
For assay [6], the target named is DNA-dependent protein kinase catalytic subunit (Homo sapiens) (UniProt P78527). The experiment in a line: Inhibition of human DNA-PK at 10 uM using EPPLSQEAFADLWKK as substrate by [gamma-33P]-ATP assay relative to control. In short, it runs like this:
as §2

The target in the next assay is Focal adhesion kinase 1 (Homo sapiens, UniProt Q05397). Description: Inhibition of human FAK at 10 uM using poly[Glu:Tyr] (4:1) as substrate by [gamma-33P]-ATP assay relative to control. In short, it runs like this:
as §2

Assay [7] deals with Proto-oncogene tyrosine-protein kinase receptor Ret (Homo sapiens) (UniProt P07949). Description: Inhibition of human RET at 10 uM using MEK1 (K97R) as substrate by [gamma-33P]-ATP assay relative to control. In short, it runs like this: as §1
Chain of Proto-oncogene tyrosine-protein kinase receptor Ret (Homo sapiens) (P07949 whole entry): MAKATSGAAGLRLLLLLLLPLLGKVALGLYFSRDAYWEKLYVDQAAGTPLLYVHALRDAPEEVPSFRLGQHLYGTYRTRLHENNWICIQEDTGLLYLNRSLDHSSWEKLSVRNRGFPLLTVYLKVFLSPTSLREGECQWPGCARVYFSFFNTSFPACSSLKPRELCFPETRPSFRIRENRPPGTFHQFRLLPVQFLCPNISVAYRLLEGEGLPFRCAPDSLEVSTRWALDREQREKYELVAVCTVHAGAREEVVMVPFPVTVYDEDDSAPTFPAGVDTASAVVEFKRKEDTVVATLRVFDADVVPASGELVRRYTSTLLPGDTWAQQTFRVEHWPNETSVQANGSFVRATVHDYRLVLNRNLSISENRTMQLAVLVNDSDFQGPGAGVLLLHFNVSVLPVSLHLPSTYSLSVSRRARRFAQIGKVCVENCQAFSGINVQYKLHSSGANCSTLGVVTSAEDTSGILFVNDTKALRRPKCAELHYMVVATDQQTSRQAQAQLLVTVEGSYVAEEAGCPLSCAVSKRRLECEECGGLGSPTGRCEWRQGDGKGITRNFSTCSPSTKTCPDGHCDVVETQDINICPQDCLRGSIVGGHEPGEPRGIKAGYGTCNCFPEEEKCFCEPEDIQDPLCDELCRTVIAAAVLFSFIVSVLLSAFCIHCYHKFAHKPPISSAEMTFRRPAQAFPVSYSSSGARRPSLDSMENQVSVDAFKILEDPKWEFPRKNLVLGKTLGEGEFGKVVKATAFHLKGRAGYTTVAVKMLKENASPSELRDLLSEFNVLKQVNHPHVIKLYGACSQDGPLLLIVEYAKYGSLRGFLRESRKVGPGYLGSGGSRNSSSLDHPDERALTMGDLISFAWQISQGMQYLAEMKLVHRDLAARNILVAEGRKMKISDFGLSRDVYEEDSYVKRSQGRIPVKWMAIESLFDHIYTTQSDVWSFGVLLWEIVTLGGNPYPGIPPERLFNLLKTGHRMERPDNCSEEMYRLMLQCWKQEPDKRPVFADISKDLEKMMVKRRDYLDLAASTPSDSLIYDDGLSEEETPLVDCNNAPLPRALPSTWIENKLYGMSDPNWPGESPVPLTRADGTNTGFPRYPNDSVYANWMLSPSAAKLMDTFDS
Assay [8] has as its target T2, Tyrosine-protein kinase SYK (Homo sapiens, UniProt P43405). Description: Inhibition of human SYK at 10 uM using poly[Glu:Tyr] (4:1) as substrate by [gamma-33P]-ATP assay relative to control. In short, it runs like this:
as §1

For assay [9], the target named is High affinity nerve growth factor receptor (Homo sapiens) (UniProt P04629). Description: Inhibition of human TRKA at 10 uM using poly[Glu:Tyr] (4:1) as substrate by [gamma-33P]-ATP assay relative to control. In short, it runs like this:
as §1

For assay [10], the target named is Tyrosine-protein kinase receptor TYRO3 (Homo sapiens) (UniProt Q06418). Description: Inhibition of human TYRO3 at 10 uM using poly[Glu:Tyr] (4:1) as substrate by [gamma-33P]-ATP assay relative to control. In short, it runs like this:
as §1

For another assay, the target named is Aurora kinase A (Homo sapiens, UniProt O14965). The experiment in a line: Inhibition of human AuroraA using [H-LRRASLG] as substrate by [gamma-33P]-ATP assay.
Chain of Aurora kinase A (O14965 whole entry): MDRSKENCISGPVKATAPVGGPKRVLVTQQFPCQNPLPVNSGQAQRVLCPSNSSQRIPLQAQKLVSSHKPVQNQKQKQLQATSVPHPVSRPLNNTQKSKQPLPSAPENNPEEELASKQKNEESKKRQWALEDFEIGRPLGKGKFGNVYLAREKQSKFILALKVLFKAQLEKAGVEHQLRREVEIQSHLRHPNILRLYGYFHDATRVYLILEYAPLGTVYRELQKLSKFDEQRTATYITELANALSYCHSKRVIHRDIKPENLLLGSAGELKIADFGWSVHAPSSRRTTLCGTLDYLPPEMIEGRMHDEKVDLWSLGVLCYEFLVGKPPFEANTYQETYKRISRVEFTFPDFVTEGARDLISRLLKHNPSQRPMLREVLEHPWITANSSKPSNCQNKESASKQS
The target in assay [11] is T1, Tyrosine-protein kinase receptor UFO. Description: Inhibition of human AXL using EAIYAAPFAKKK as substrate by [gamma-33P]-ATP assay.
Assay [12] concerns the target Serine/threonine-protein kinase PLK1 (Homo sapiens, UniProt P53350). Description: Inhibition of human PLK1 using casein as substrate by [gamma-33P]-ATP assay.
Assay [13] deals with T2, Tyrosine-protein kinase SYK. The experiment in a line: Inhibition of human SYK using poly[Glu:Tyr] (4:1) as substrate by [gamma-33P]-ATP assay.
The test system of a further assay is MDA-MB-231. Description: Antiproliferative activity against human MDA-MB-231 cells after 2 days by spectrophotometric analysis. The class given is functional. Particulars: MDA-MB-231, 48 h.
A further assay concerns HCC78. Description: Antiproliferative activity against human HCC78 cells after 2 days by spectrophotometric analysis. The format is functional. The settings on record: HCC78, 48 h.
A further assay concerns NOMO-1. Description: Antiproliferative activity against human NOMO1 cells after 2 days by spectrophotometric analysis. The class given is functional. The settings on record: NOMO-1, 48 h.
For the next assay, the system named is MV4-11. The experiment in a line: Antiproliferative activity against human MV4-11 cells after 2 days by spectrophotometric analysis. The format is functional. Particulars: MV4-11, 48 h.
For a further assay, the system named is PANC-1. The experiment in a line: Antiproliferative activity against human PANC1 cells after 2 days by spectrophotometric analysis. Particulars: PANC-1, 48 h. The class given is functional.
The next assay relates to A-375. The experiment in a line: Antiproliferative activity against human A375 cells after 2 days by spectrophotometric analysis. The class given is functional. The settings on record: A-375, 48 h.
Another assay has as its system HT-1080. Description: Antiproliferative activity against human HT1080 cells after 2 days by spectrophotometric analysis. The format is functional. The settings on record: HT-1080, 48 h.

Chain of Mast/stem cell growth factor receptor Kit (Homo sapiens) (P10721 whole entry): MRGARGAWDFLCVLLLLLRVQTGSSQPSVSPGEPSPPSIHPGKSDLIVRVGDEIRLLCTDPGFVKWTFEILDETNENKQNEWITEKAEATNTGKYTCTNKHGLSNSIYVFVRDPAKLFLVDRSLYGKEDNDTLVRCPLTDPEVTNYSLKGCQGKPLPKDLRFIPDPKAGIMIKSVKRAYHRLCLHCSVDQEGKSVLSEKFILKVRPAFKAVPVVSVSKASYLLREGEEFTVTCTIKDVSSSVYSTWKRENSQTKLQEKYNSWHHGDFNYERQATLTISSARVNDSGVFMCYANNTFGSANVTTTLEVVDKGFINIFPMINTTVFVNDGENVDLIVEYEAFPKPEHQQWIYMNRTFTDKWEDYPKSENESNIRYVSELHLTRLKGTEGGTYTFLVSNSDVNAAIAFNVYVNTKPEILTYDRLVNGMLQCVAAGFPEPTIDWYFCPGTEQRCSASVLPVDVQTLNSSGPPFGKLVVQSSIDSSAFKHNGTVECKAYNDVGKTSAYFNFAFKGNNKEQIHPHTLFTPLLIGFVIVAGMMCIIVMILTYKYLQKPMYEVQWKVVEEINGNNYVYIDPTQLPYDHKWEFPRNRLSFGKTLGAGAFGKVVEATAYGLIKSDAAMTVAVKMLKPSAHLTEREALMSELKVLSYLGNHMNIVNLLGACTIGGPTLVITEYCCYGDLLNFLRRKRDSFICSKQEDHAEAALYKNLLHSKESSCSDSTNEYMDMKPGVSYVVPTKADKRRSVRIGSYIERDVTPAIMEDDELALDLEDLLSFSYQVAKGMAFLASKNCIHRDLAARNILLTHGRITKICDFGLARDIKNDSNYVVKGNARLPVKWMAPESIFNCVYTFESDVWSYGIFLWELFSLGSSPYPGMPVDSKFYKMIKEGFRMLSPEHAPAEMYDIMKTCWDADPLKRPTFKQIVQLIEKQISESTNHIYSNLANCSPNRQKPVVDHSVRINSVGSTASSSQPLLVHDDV
Chain of Hepatocyte growth factor receptor (Homo sapiens) (P08581 whole entry): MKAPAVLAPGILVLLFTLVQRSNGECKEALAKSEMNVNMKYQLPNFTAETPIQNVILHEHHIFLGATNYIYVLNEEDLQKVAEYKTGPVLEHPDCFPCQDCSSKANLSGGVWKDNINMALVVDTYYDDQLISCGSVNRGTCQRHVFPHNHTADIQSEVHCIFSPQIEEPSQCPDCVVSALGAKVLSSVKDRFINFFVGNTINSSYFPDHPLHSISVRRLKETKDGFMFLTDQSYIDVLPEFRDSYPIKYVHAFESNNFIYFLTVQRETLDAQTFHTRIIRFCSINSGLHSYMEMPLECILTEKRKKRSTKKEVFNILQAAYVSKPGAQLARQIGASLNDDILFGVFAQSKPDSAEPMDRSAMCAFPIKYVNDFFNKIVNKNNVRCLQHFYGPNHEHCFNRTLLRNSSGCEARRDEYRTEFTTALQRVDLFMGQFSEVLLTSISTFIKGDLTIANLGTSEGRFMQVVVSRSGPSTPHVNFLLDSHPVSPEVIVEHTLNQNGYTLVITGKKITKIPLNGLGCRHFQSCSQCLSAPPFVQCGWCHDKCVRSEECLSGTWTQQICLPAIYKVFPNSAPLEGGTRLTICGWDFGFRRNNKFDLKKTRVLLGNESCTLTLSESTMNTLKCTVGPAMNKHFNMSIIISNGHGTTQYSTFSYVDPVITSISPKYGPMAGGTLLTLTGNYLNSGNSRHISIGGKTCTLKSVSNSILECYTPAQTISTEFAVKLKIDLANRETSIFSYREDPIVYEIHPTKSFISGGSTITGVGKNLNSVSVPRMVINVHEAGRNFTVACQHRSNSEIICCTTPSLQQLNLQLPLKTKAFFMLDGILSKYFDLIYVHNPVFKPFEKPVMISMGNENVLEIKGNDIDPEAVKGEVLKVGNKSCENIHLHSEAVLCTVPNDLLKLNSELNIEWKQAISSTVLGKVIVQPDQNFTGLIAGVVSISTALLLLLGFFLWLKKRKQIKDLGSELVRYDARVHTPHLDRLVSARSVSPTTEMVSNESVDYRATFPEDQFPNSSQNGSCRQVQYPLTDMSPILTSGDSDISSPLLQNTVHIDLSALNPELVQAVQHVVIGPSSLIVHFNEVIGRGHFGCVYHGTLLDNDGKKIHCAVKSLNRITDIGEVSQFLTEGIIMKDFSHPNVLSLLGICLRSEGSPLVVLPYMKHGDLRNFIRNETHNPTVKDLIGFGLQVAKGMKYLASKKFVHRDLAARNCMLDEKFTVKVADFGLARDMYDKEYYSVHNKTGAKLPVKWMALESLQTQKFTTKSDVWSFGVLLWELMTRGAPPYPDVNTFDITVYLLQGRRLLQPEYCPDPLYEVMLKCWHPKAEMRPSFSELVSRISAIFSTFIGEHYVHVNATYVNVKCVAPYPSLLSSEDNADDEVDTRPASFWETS
Chain of Serine/threonine-protein kinase PLK1 (P53350 whole entry): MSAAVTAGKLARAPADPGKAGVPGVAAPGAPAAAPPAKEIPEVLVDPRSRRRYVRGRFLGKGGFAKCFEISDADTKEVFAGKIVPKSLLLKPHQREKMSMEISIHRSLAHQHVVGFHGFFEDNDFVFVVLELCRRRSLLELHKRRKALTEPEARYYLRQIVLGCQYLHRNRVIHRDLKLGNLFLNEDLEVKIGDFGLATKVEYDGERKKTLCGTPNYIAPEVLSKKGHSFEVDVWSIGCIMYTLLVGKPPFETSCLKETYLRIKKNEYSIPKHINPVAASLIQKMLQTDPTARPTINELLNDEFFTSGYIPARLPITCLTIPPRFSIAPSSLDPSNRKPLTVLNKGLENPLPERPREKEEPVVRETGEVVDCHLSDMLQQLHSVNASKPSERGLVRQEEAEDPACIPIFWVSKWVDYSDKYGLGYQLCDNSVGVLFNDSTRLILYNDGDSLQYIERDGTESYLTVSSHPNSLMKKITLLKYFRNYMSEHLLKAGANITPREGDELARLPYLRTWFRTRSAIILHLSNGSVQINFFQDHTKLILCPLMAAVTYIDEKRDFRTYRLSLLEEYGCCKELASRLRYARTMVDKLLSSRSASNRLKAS

For `CC(=O)N1CCN(c2ccc(Nc3ncc(C(F)(F)F)c(N4Cc5cccc(N(C)S(C)(=O)=O)c5C4)n3)cc2)CC1`, the IC50 in assay [1] was less than 0.5 nM; against Aurora kinase A, 3 nM; in [11], less than 0.5 nM; in assay [12], 8.8 nM; in [13], 5.1 nM. In addition, the GI50 in the assay with A549 was determined as 1300 nM; in the assay on U-87 MG it was 22100 nM; in the assay with MDA-MB-231, 500 nM; in the assay on HCC78, 5200 nM; in the assay with NOMO-1, 3800 nM; in the assay with MV4-11 it was 100 nM. In addition, the GI50 with PANC-1 worked out at 430 nM; with A-375, 1000 nM; in the assay on HT-1080 it was 1800 nM. The inhibition is 17.8% in assay [2]; 17.9% in assay [3]; 55.8% in assay [4]; 25.3% in assay [5]; -4% in assay [6]; 96.4% on Focal adhesion kinase 1. Moreover, the inhibition in assay [7] came out at 85.2%; in assay [8], 95.3%; in [9], 92.2%; in [10], 87.7%.
